Assay results taken from paper PMC9070076 (RSC Advances, 2019).

How the values were obtained:
[1] = Multicomponent pharmacokinetics in rat plasma after single i.v. EBI; assay type: in vivo, Sprague-Dawley rats; settings: Sprague-Dawley, iv, n = 6
[2] = test system: isoprenaline-induced myocardial infarction (MI) in mice; assay type: in vivo, Kunming mice; settings: 30 mg kg^-1 i.v. for 7 days, seventh day
Outline: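 Kunming mice (about 8 weeks, 20–30 g) were randomised into groups of n = 8 and given test compound i.v. for 7 days in 0.5% NaHCO₃:propylene glycol:saline (17:2:81). Isoprenaline chloride 5 mg kg⁻¹ i.p. was given days 4–5 to all groups except control. Lead II ECG ST elevation was recorded under pentobarbital. Day-7 orbital serum was taken for CK, and left-ventricle H&E sections were read at 200×. Single-tailed t test.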

[3] = 0.72 mL kg^-1, AUC0–t, Low dosage: 0.72 mL kg^-1 of 10 times concentrated EBI
[4] = 0.72 mL kg^-1, Cl, Low dosage: 0.72 mL kg^-1 of 10 times concentrated EBI
[5] = 0.72 mL kg^-1, MRT0–t, Low dosage: 0.72 mL kg^-1 of 10 times concentrated EBI
[6] = 0.72 mL kg^-1, Vd, Low dosage: 0.72 mL kg^-1 of 10 times concentrated EBI
[7] = 0.72 mL kg^-1, t 1/2, Low dosage: 0.72 mL kg^-1 of 10 times concentrated EBI
[8] = 3.6 mL kg^-1, AUC0–t, High dosage: 3.6 mL kg^-1 of 10 times concentrated EBI
[9] = 3.6 mL kg^-1, Cl, High dosage: 3.6 mL kg^-1 of 10 times concentrated EBI
[10] = 3.6 mL kg^-1, MRT0–t, High dosage: 3.6 mL kg^-1 of 10 times concentrated EBI
[11] = 3.6 mL kg^-1, Vd, High dosage: 3.6 mL kg^-1 of 10 times concentrated EBI
[12] = 3.6 mL kg^-1, t 1/2, High dosage: 3.6 mL kg^-1 of 10 times concentrated EBI

SMILES | AUC(0-t) [1, 3] [ng·h/mL] | clearance [1, 4] [mL/min] | MRT last [1, 5] [min] | Vd [1, 6] [L] | half-life [1, 7] [min] | AUC(0-t) [1, 8] [ng·h/mL] | clearance [1, 9] [mL/min] | MRT last [1, 10] [min] | Vd [1, 11] [L] | half-life [1, 12] [min] | ST segment elevation (ECG) ([2]; P < 0.05 vs. model group) | serum creatine kinase (CK) activity ([2]; P < 0.05 vs. model group) | heart histopathology (H&E staining) ([2]; left ventricle sections)
O=C(O)/C=C/c1ccc(O)c(O)c1 [Caffeic acid, caffeic acid] | 75.2 ± 43.8 | 8 | 8.4 ± 2.4 | 0.16 ± 0.07 | 13.8 ± 1.8 | 393 ± 145 | 6.83 | 12 ± 4.2 | 0.13 ± 0.06 | 13.2 ± 4.2 |  |  | 
O=C(O)[C@H]1O[C@@H](Oc2cc3oc(-c4ccc(O)cc4)cc(=O)c3c(O)c2O)[C@H](O)[C@@H](O)[C@@H]1O [Scutellarin, scutellarin] | 1510 ± 574 | 8.5 | 23.4 ± 5.4 | 0.9 ± 0.54 | 74.4 ± 38.4 | 6860 ± 989 | 7.5 | 27 ± 6 | 1.63 ± 0.65 | 151 ± 57 | seldom occurred | significantly decreased | mild edema, inflammatory infiltration and loss of striations in heart tissue
